According to ChEMBL document CHEMBL4673191, “A scaffold hopping strategy to generate new aryl-2-amino pyrimidine MRSA biofilm inhibitors” (RSC Med Chem, 2021):
Calls of active or inactive are those of the source. The rule behind the calls is not given here.

Assays:
[1] = test system: Staphylococcus aureus; assay: Inhibition of biofilm formation in methicillin-resistant Staphylococcus aureus ATCC 33591 incubated for 24 hrs by crystal violet staining based assay; type: functional, organism-based; conditions: ATCC 33591, 24 h
Method in brief: (§1)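 Overnight culture subcultured to OD600 0.01 in TSB with 2.0% (w/v) glucose; compound diluted in this medium, 100 µL per well of PVC plates, static incubation 24 h at 37 °C. Wells washed with water, stained with 0.1% crystal violet 30 min at ambient temperature, stain solubilized in ethanol, OD540 read minus no-biofilm background. Duplicates, at least two separate repeats.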

[2] = test system: Klebsiella pneumoniae; assay: Potentiation of colistin-induced antibacterial activty against Klebsiella pneumoniae B9 assessed as fractional inhibitory concentration index incubated for 16 hrs in presence of colistin by checkerboard assay; type: functional
Method in brief: (§2)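 Checkerboard in CAMHB inoculated with K. pneumoniae at 5 x 10⁵ CFU/mL. Compound serially diluted 2-fold down rows and colistin across columns, starting each at 2x top concentration; one row and one column give single-agent MICs.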

[3] = test system: Acinetobacter baumannii; assay: Potentiation of colistin-induced antibacterial activty against Acinetobacter baumannii ATCC 4106 assessed as colistin MIC at 60 uM incubated for 16 hrs by broth microdilution assay (reference value: 1024 microg/ml); type: functional
Method in brief: (§3)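 Cultures grown 4–6 h in CAMHB, diluted to 5 x 10⁵ CFU/mL. Compound added to aliquots from 100 mM DMSO stock; one aliquot left undosed for colistin MIC alone. Colistin serially diluted 2-fold in the compound-dosed suspension; compound-alone wells kept. Stationary, 37 °C, 16 h, then OD₆₀₀. Colistin MIC = lowest concentration giving 90% growth inhibition vs untreated. Duplicate, at least twice.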

[4] = test system: Staphylococcus aureus; assay: Antibacterial activity against methicillin-resistant Staphylococcus aureus ATCC 43300 assessed as inhibition of planktonic bacterial growth at IC50 incubated for 24 hrs by colony counter analysis; type: functional
Method in brief: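 MRSA 43300 grown overnight in TSB with 2.0% glucose (TSBG), inoculated into fresh TSBG at OD600 0.01, compound added to 3 mL tube cultures; untreated control. Shaken at 37 °C; samples at 2, 4, 6, 8, 24 h serially diluted in TSBG, plated on nutrient agar, incubated overnight at 37 °C, colonies counted. Duplicates, at least two separate repeats.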

[5] = test system: Klebsiella pneumoniae; assay: Potentiation of colistin-induced antibacterial activty against Klebsiella pneumoniae B9 assessed as fold reduction in colistin MIC at 60 uM incubated for 16 hrs by broth microdilution assay; type: functional; method in brief: as §3
[6] = test system: Staphylococcus aureus; assay: Inhibition of biofilm formation in methicillin-resistant Staphylococcus aureus ATCC 43300 incubated for 24 hrs by crystal violet staining based assay; type: functional, organism-based; conditions: ATCC 43300, 24 h; method in brief: as §1
[7] = test system: Staphylococcus aureus; assay: Inhibition of biofilm formation in methicillin-resistant Staphylococcus aureus ATCC 6538 incubated for 24 hrs by crystal violet staining based assay; type: functional, organism-based; conditions: ATCC 6538, 24 h; method in brief: as §1
[8] = test system: Staphylococcus aureus; assay: Antibiofilm activity against preformed methicillin-resistant Staphylococcus aureus ATCC 43300 assessed as dispersion of biofilm at 100 uM incubated for 24 hrs by crystal violet staining based assay; type: functional, organism-based
Method in brief: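 Overnight culture in TSB + 2.0% glucose subcultured to OD600 0.01 in TSBG; 100 µL per well of PVC plates, static 37 °C for 24 h to form biofilm. After washing, compound in medium added for a further 24 h at 37 °C; medium-only control. Washed, 0.1% crystal violet 30 min, ethanol-solubilized, OD540 with no-biofilm background subtracted. Duplicates, ≥2 repeats.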

[9] = test system: Staphylococcus aureus; assay: Inhibition of biofilm formation in methicillin-resistant Staphylococcus aureus BAA-44 incubated for 24 hrs by crystal violet staining based assay; type: functional, organism-based; conditions: BAA-44, 24 h; method in brief: as §1
[10] = test system: Staphylococcus aureus; assay: Inhibition of biofilm formation in methicillin-resistant Staphylococcus aureus ATCC 43300 at 200 uM incubated for 24 hrs by crystal violet staining based assay relative to control; type: functional; method in brief: as §1
[11] = test system: Klebsiella pneumoniae; assay: Effect on lipid A substitution pattern of lipopolysaccharide in Klebsiella pneumoniae B9 by mass spectrometry; type: functional
[12] = test system: Acinetobacter baumannii; assay: Antibacterial activity against Acinetobacter baumannii ATCC 4106 assessed as reduction in bacterial growth incubated for 16 hrs by broth microdilution assay; type: functional
Method in brief: (§4)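 Bacteria grown 4–6 h in CAMHB, subcultured to 5 x 10⁵ CFU/mL in fresh CAMHB. Compound added from 100 mM DMSO stock, then 2-fold serial dilution in microtiter plate; untreated and media-only wells as controls. Stationary incubation at 37 °C for 16 h, then OD₆₀₀ read. MIC taken as lowest concentration giving 90% growth inhibition vs untreated. Duplicate, repeated at least twice.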

[13] = test system: Klebsiella pneumoniae; assay: Antibacterial activity against Klebsiella pneumoniae B9 assessed as reduction in bacterial growth incubated for 16 hrs by broth microdilution assay; type: functional; method in brief: as §4
[14] = test system: Klebsiella pneumoniae; assay: Potentiation of colistin-induced antibacterial activity against Klebsiella pneumoniae B9 assessed as colistin MIC at 60 uM incubated for 16 hrs by broth microdilution assay (reference value: 512 ug/ml); type: functional; method in brief: as §3
[15] = test system: Klebsiella pneumoniae; assay: Potentiation of colistin-induced antibacterial activty against Klebsiella pneumoniae A5 assessed as fractional inhibitory concentration index incubated for 16 hrs in presence of colistin by checkerboard assay; type: functional; method in brief: as §2
[16] = test system: Klebsiella pneumoniae; assay: Potentiation of colistin-induced antibacterial activty against Klebsiella pneumoniae F2210219mcr-1 assessed as fractional inhibitory concentration index incubated for 16 hrs in presence of colistin by checkerboard assay; type: functional; method in brief: as §2
[17] = Hemolytic activity against sheep blood assessed as blood cell lysis at 200 uM incubated for 1 hr by UV-visible spectrophotometry; type: ADME, tissue-based, Ovis aries; conditions: sheep blood cells, read-out: Activity
Method in brief: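 Defibrinated sheep blood centrifuged, washed and resuspended in PBS three times, then diluted 10-fold. Compound added from DMSO stock; 1% Triton X as 100% lysis and PBS as zero lysis. Shaken at 200 rpm, 37 °C, 1 h, then centrifuged. Supernatant diluted 40-fold in water and absorbance read at 540 nm.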

Row | SMILES | IC50 [1] | fractional inhibitory concentration index (FICI) [2] | MIC [3] | Activity [4] | fold change (FC) [5] | IC50 [6] | IC50 [7] | Activity [8] | IC50 [9] | inhibition at 200 µM [10] | Activity [11] | MIC [12] | MIC [13] | MIC [14] | fractional inhibitory concentration index (FICI) [15] | fractional inhibitory concentration index (FICI) [16] | hemolysis at 1 h, 200 µM [17] | MIC [4]
1 | Cl.Nc1nccc(-c2cccc(NC(=O)c3cc(Br)cc(Br)c3)c2)n1 | 20.2 µM | <=0.09 | > 64 µg/mL | inactive | 32 | 17.4 µM | 15.6 µM | inactive | 14.1 µM | > 50% | inactive | ≥ 200 µM | ≥ 200 µM | 16 µg/mL | <=0.31 | <=0.19 | 3.4% | 
2 | Cl.Nc1ncc(-c2ccccc2NC(=O)c2cc(Br)cc(Br)c2)cn1 |  |  | > 64 µg/mL |  |  | 69 µM |  | inactive |  | > 50% |  | ≥ 200 µM | ≥ 200 µM |  |  |  |  | 
3 | Cl.Nc1nccc(-c2ccc(NC(=O)c3cc(Cl)cc(Cl)c3)cc2)n1 |  |  | > 64 µg/mL |  |  | 41 µM |  | inactive |  | > 50% |  | ≥ 200 µM | ≥ 200 µM |  |  |  |  | 
4 | Cl.Nc1ncc(-c2ccccc2NC(=O)c2cc(F)cc(F)c2)cn1 |  |  | > 64 µg/mL |  |  | > 200 µM |  | inactive |  | > 50% |  | ≥ 200 µM | ≥ 200 µM |  |  |  |  | 
5 | Cl.Nc1ncc(-c2cccc(NC(=O)c3cc(Br)cc(Br)c3)c2)cn1 |  |  | > 64 µg/mL |  |  | 43 µM |  | inactive |  | > 50% |  | ≥ 200 µM | ≥ 200 µM |  |  |  |  | 
6 | Cl.Nc1nccc(-c2ccc(NC(=O)c3cc(F)cc(F)c3)cc2)n1 |  |  | > 64 µg/mL |  |  | > 200 µM |  | inactive |  | > 50% |  | ≥ 200 µM | ≥ 200 µM |  |  |  |  | 
7 | Cl.Nc1ncc(-c2cccc(NC(=O)c3cc(Cl)cc(Cl)c3)c2)cn1 |  |  | > 64 µg/mL |  |  | > 200 µM |  | inactive |  | > 50% |  | ≥ 200 µM | ≥ 200 µM |  |  |  |  | 
8 | Cl.Nc1nccc(-c2cccc(NC(=O)c3cc(Cl)cc(Cl)c3)c2)n1 | 26.6 µM |  | > 64 µg/mL | inactive |  | 26.4 µM | 24.9 µM | inactive | 29.5 µM | > 50% |  | ≥ 200 µM | ≥ 200 µM |  |  |  | 5% | 
9 | Nc1nccc(-c2cccc(NC(=O)c3cc(Cl)cc(Br)c3)c2)n1 |  |  |  |  |  | 27.6 µM |  |  |  |  |  |  |  |  |  |  |  | > 200 µM
10 | Cl.Nc1ncc(-c2ccccc2NC(=O)c2cc(Cl)cc(Cl)c2)cn1 |  |  | > 64 µg/mL |  |  | > 100 µM |  | inactive |  | > 50% |  | ≥ 200 µM | ≥ 200 µM |  |  |  |  | 
11 | Cl.Nc1nccc(-c2ccccc2NC(=O)c2cc(Cl)cc(Cl)c2)n1 |  |  | > 64 µg/mL |  |  | > 50 µM |  | inactive |  | > 50% |  | ≥ 200 µM | ≥ 200 µM |  |  |  |  | 
12 | Cl.Nc1nccc(-c2ccccc2NC(=O)c2cc(Br)cc(Br)c2)n1 |  |  | > 64 µg/mL |  |  | > 200 µM |  | inactive |  | > 50% |  | ≥ 200 µM | ≥ 200 µM |  |  |  |  | 
13 | CCCCCCCCCC(=O)NCCCc1cnc(N)nc1 |  |  |  |  |  |  |  |  | 72 µM |  |  |  |  |  |  |  |  | 
14 | Cl.Nc1nccc(-c2ccc(NC(=O)c3cc(Br)cc(Br)c3)cc2)n1 |  |  | > 64 µg/mL |  |  | > 50 µM |  | inactive |  | > 50% |  | ≥ 200 µM | ≥ 200 µM |  |  |  |  | 
15 | Cl.Nc1nccc(-c2cccc(NC(=O)c3cc(F)cc(F)c3)c2)n1 |  |  | > 64 µg/mL |  |  | > 200 µM |  | inactive |  | > 50% |  | ≥ 200 µM | ≥ 200 µM |  |  |  |  | 
16 | Cl.Nc1ncc(-c2ccc(NC(=O)c3cc(F)cc(F)c3)cc2)cn1 |  |  | > 64 µg/mL |  |  | > 200 µM |  | inactive |  | > 50% |  | ≥ 200 µM | ≥ 200 µM |  |  |  |  | 
17 | Cl.Nc1ncc(-c2ccc(NC(=O)c3cc(Br)cc(Br)c3)cc2)cn1 |  |  | > 64 µg/mL |  |  | > 100 µM |  | inactive |  | > 50% |  | ≥ 200 µM | ≥ 200 µM |  |  |  |  | 
18 | Cl.Nc1nccc(-c2ccccc2NC(=O)c2cc(F)cc(F)c2)n1 |  |  | > 64 µg/mL |  |  | > 200 µM |  | inactive |  | > 50% |  | ≥ 200 µM | ≥ 200 µM |  |  |  |  | 
19 | Cl.Nc1ncc(-c2cccc(NC(=O)c3cc(F)cc(F)c3)c2)cn1 |  |  | > 64 µg/mL |  |  | > 200 µM |  | inactive |  | > 50% |  | ≥ 200 µM | ≥ 200 µM |  |  |  |  | 
20 | Cl.Nc1ncc(-c2ccc(NC(=O)c3cc(Cl)cc(Cl)c3)cc2)cn1 |  |  | > 64 µg/mL |  |  | > 200 µM |  | inactive |  | > 50% |  | ≥ 200 µM | ≥ 200 µM |  |  |  |  | 
